Series [1] addresses Histone deacetylase 4 (Homo sapiens, UniProt P56524). Kind of series: Inhibition of HDAC4 using p53 (379 to 382 residues) based fluorogenic peptide substrate.
Series [2] is described as follows: AUC in BALB/C mouse at 10 mg/kg, po or 2 mg/kg, iv by LC-MS/MS method. Format: ADME, organism-based, Plasma. The note with it: BALB/C, plasma. Put shortly:
(§1)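 Female-unspecified BALB/C nude mice (15−20 g, N = 16 per arm); iv bolus 2 mg/kg in 5% DMSO/40% PEG400/55% saline and/or oral gavage 10 mg/kg as 0.445% microcrystalline cellulose microsuspension. Blood sampled at nine (iv) or eight (po) time points into sodium heparin tubes; plasma by LC-MS/MS; noncompartmental analysis.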

Series [3] concerns the target T1, Polyamine deacetylase HDAC10 (Homo sapiens, UniProt Q969S8).
T1 sequence (Q969S8 whole entry): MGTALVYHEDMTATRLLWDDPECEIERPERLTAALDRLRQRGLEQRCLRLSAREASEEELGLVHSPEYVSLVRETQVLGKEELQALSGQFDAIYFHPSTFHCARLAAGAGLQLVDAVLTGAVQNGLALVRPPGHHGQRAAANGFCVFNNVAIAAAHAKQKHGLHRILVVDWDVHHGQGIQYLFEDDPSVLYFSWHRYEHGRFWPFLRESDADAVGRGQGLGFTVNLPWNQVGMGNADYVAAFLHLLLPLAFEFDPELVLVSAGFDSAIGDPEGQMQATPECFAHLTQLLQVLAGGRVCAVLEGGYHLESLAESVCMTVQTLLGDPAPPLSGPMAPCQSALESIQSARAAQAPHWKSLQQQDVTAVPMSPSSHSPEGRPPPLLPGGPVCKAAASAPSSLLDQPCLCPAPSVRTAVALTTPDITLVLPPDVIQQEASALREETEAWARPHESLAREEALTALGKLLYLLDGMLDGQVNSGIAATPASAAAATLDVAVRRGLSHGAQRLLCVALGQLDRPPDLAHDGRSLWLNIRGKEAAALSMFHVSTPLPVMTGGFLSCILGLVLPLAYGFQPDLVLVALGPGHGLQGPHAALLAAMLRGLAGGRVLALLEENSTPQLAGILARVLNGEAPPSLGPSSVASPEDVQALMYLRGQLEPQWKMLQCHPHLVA
The experiment in a line: Inhibition of HDAC10 using p53 (379 to 382 residues) based fluorogenic peptide substrate.

Series [4] deals with Cytochrome P450 2C9 (Homo sapiens, UniProt P11712). The experiment in a line: Inhibition of CYP2C9 in human liver microsomes in presence of NADPH by LC-MS/MS method. Format: ADME, Microsome. For orientation: Microsomes from liver hold many membrane-bound enzymes, among them those of drug oxidation.
Sequence of Cytochrome P450 2C9 (P11712 whole entry): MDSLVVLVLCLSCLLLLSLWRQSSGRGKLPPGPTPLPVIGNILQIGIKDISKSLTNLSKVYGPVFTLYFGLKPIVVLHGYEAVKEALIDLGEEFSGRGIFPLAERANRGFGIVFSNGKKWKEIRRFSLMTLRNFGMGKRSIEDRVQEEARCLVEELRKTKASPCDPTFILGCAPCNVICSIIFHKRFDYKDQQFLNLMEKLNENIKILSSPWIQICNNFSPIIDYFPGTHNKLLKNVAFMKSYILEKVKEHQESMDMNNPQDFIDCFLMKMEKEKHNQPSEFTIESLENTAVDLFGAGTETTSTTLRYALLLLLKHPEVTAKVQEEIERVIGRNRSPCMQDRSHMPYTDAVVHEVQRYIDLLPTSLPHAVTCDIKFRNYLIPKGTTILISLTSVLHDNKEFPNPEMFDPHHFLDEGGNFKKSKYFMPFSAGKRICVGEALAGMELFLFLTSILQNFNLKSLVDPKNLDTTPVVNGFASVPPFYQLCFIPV
Series [5] can be described thus: Tmax in BALB/C mouse at 10 mg/kg, po or 2 mg/kg, iv by LC-MS/MS method. Format: ADME, organism-based. To be noted: BALB/C, in vivo. Put shortly:
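Single-dose PK: iv bolus 2 mg/kg in 5% DMSO/40% PEG400/55% saline and/or oral gavage 10 mg/kg as 0.445% microcrystalline cellulose microsuspension; BALB/C nude mice (15−20 g, N = 16 per arm) or male Sprague−Dawley rats (250 ± 20 g, N = 3). Blood at eight (po) or nine (iv) time points into sodium heparin, plasma by LC-MS/MS, noncompartmental analysis.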

Series [6] deals with Histone deacetylase (Homo sapiens) (UniProt Q13547+O15379+Q9UBN7+Q92769+Q9UQL6+Q8WUI4+Q9BY41+Q96DB2+P56524+Q9UKV0+Q969S8). Kind of series: Inhibition of Class 1 histone deacetylase in human HeLa cells assessed as induction in p21 protein expression at 3 uM incubated for 16 hrs by luciferase reporter gene assay relative to HDAC inhibitor entinostat. Format: cell-based. Also on record: scale not given: the % may be the effect or the level left. For orientation: A reporter such as luciferase makes a cellular process visible.

The target of series [7] is Histone deacetylase 2 (Homo sapiens, UniProt Q92769). Kind of series: Inhibition of HDAC2 using p53 (379 to 382 residues) based fluorogenic peptide substrate.
Sequence of Histone deacetylase 2 (Q92769 whole entry, the tested form may be a part): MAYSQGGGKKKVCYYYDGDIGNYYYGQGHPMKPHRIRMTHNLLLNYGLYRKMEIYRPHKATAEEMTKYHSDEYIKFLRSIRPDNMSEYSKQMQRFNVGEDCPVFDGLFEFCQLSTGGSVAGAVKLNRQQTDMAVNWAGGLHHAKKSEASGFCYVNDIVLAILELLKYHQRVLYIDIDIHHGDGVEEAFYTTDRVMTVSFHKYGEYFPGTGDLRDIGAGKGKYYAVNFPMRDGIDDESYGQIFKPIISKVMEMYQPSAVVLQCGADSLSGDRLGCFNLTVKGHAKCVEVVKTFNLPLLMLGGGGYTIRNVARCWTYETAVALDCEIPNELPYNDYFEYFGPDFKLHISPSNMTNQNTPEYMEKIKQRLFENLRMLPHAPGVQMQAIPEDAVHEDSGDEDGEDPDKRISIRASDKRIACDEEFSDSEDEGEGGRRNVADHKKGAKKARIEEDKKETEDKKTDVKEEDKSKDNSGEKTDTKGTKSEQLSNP
Series [8] in a line: Clearance in BALB/C mouse at 10 mg/kg, po or 2 mg/kg, iv by LC-MS/MS method. Format: ADME, organism-based. To be noted: in vivo. The essentials:
as §1

Series [9] addresses T2, Histone deacetylase 11 (Homo sapiens, UniProt Q96DB2).
T2 sequence (Q96DB2 whole entry): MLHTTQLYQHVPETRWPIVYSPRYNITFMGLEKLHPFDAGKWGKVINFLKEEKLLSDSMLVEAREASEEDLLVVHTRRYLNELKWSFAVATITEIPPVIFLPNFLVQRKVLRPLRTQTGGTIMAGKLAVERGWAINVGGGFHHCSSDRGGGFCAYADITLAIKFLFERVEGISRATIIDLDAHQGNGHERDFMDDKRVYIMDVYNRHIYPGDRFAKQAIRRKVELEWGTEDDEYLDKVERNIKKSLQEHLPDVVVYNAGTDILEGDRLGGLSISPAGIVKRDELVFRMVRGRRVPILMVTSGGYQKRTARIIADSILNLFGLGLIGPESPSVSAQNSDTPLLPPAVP
Kind of series: Inhibition of HDAC11 using p53 (379 to 382 residues) based fluorogenic peptide substrate.

A short description of series [10]: Oral bioavailability in BALB/C mouse at 10 mg/kg by LC-MS/MS method. Format: ADME, organism-based. The note with it: BALB/C, in vivo. The essentials: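 Bioavailability from single-dose iv (2 mg/kg, 5% DMSO/40% PEG400/55% saline) and oral gavage (10 mg/kg, 0.445% microcrystalline cellulose microsuspension) studies in BALB/C nude mice (N = 16 per arm); plasma at eight (po) or nine (iv) time points, LC-MS/MS, noncompartmental analysis.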

The target in series [11] is Histone deacetylase 5 (Homo sapiens, UniProt Q9UQL6). The experiment in a line: Inhibition of HDAC5 using p53 (379 to 382 residues) based fluorogenic peptide substrate.
Sequence of Histone deacetylase 5 (Q9UQL6 whole entry, the tested form may be a part): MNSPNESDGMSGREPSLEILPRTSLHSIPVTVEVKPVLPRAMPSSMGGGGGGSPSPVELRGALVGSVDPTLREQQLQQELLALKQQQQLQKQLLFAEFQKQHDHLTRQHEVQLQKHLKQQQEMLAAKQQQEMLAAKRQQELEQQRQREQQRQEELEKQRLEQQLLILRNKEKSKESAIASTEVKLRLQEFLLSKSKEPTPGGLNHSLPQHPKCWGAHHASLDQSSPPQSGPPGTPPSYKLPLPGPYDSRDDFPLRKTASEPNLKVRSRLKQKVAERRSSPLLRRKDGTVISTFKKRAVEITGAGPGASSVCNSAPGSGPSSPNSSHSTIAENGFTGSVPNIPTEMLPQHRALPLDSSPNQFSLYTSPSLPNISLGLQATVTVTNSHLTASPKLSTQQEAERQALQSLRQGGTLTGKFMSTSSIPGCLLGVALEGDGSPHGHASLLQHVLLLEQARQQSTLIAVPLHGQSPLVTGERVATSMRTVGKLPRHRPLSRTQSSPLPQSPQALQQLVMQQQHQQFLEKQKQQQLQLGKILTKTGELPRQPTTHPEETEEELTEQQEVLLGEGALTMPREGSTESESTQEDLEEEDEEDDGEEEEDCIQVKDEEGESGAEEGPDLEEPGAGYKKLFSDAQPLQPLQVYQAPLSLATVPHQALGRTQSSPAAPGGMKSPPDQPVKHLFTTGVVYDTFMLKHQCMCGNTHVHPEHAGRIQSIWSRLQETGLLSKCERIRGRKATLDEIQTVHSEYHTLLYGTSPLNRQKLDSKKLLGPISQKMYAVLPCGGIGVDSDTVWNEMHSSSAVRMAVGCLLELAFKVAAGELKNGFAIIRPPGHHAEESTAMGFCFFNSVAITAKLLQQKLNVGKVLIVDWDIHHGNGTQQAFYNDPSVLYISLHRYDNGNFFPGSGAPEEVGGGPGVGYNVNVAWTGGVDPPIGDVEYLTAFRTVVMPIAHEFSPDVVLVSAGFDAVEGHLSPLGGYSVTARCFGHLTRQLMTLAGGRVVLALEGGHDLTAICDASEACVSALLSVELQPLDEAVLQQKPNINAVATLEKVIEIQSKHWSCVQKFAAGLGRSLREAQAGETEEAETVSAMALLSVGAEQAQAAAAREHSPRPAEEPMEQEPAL
Series [12] has as its target Histone deacetylase 9 (Homo sapiens, UniProt Q9UKV0). Kind of series: Inhibition of HDAC9 using p53 (379 to 382 residues) based fluorogenic peptide substrate.
The target of series [13] is T3, Cytochrome P450 1A2 (Homo sapiens, UniProt P05177).
T3 sequence (P05177 whole entry): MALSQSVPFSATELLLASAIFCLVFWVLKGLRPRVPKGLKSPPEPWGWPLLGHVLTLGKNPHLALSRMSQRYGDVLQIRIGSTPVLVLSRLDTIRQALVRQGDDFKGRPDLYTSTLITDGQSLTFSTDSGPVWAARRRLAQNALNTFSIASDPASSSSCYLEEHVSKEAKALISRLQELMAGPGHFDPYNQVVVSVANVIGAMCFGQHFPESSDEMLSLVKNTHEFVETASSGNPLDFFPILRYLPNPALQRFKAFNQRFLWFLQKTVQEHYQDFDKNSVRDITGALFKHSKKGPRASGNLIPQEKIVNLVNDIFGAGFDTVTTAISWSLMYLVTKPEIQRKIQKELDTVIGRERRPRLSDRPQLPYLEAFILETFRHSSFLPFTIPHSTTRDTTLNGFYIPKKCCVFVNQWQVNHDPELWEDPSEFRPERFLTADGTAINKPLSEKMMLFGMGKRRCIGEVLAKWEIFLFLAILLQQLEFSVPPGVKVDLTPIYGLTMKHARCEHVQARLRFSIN
The experiment in a line: Inhibition of CYP1A2 in human liver microsomes in presence of NADPH by LC-MS/MS method. Format: ADME, Microsome.

Series [14] can be described thus: Cmax in BALB/C mouse at 10 mg/kg, po or 2 mg/kg, iv by LC-MS/MS method. Format: ADME, organism-based. To be noted: BALB/C, in vivo. Put shortly:
as §1

Experimental findings from ChEMBL document CHEMBL2177000, “Pharmacokinetic optimization of class-selective histone deacetylase inhibitors and identification of associated candidate predictive biomarkers of hepatocellular carcinoma tumor response” (J Med Chem, 2012) are described below.

Molecules are shown by their SMILES.

Sequence of Histone deacetylase 4 (P56524 whole entry, the tested form may be a part): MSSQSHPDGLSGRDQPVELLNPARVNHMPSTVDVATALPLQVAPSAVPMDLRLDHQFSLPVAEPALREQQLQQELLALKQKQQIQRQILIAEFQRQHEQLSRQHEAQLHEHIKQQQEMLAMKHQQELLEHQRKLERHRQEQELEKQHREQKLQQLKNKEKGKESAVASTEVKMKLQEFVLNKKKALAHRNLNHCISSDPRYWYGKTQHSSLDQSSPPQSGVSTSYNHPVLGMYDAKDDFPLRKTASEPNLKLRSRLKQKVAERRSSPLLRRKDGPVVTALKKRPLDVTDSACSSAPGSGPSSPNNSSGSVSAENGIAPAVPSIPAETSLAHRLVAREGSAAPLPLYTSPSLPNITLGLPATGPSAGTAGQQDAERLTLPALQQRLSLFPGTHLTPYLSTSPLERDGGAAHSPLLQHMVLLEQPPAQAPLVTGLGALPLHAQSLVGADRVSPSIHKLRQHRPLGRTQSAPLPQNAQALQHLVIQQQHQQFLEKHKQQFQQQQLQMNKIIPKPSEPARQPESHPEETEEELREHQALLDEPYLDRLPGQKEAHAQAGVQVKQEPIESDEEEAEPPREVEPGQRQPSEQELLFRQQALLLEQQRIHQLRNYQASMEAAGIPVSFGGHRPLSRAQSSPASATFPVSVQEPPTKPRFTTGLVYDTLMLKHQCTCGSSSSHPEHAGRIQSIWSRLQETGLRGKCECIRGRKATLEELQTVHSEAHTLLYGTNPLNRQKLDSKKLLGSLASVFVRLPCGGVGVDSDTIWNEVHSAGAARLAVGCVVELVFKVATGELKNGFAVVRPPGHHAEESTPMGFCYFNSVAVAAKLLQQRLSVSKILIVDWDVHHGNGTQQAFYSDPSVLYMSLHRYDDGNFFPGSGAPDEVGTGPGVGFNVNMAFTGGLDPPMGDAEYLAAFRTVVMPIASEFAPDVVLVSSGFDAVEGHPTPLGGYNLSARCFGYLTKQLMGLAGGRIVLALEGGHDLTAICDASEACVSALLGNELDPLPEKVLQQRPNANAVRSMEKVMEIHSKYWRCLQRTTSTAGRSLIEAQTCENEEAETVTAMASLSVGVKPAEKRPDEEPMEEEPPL
Sequence of Histone deacetylase 9 (Q9UKV0 whole entry, the tested form may be a part): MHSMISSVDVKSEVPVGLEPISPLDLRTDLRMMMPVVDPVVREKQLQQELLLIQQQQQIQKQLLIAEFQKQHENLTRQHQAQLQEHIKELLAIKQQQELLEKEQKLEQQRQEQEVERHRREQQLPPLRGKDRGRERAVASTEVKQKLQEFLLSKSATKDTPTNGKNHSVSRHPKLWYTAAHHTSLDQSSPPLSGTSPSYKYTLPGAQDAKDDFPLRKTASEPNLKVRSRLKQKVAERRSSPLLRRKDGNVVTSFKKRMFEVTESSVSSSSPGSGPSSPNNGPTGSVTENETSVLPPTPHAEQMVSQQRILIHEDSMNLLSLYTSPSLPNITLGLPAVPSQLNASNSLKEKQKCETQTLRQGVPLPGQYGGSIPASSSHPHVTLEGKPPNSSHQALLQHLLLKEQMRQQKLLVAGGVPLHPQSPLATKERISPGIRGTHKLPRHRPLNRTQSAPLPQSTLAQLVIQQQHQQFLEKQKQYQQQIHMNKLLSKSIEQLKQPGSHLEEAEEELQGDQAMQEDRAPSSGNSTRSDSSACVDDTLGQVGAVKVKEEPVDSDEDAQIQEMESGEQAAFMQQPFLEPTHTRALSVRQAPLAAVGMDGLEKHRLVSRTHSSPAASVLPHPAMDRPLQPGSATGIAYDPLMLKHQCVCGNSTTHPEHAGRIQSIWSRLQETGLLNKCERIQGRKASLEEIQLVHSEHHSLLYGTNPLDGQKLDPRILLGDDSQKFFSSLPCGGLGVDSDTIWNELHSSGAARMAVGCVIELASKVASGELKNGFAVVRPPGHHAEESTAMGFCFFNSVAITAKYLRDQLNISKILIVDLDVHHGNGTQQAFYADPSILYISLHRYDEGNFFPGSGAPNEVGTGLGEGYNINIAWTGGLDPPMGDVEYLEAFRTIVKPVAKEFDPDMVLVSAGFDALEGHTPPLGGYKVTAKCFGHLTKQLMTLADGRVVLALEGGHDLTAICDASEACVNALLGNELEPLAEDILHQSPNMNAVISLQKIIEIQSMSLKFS

`CN1C[C@H](C(=O)Nc2ccc(Cl)cc2)[C@@H](c2ccc(/C=C/C(=O)Nc3ccccc3N)cc2F)C1` (racemic): the IC50 (usually the concentration needed to halve the response being measured) was 46 µM in series [1]; 5 µM in [3]; 13 µM in series [4]; 0.22 µM in [7]; greater than 30 µM in series [9]; 5.3 µM in series [11]. Also, the values for the IC50 in series [12] and in series [13] were 43 µM and 28 µM, respectively. Also, the AUC – broadly, the area under the concentration-time curve, a measure of exposure – in [2] is 3570 ng·h/mL. For the same compound, the Tmax (usually the time from dosing to the highest level) in [5] was found to be 2 h. Besides, in series [6], the Activity was 130%. This compound also gave a clearance in series [8] of 23 mL/min/kg. Besides, the bioavailability (commonly the share of a dose that reaches the circulation, judged against a reference dose that is usually intravenous) in series [10] turned out to be 49%. Also, the Cmax (commonly the highest concentration seen after dosing) in [14] came out at 828 ng/mL.
Turning to `CN1C[C@H](C(=O)Nc2ccc(Cl)cc2)[C@@H](c2ccc(/C=C/C(=O)Nc3ccccc3N)cc2)C1` [listing 1 of 2 here], the Activity in series [6] stood at 257%.
Take `CN1C[C@@H](C(=O)Nc2ccc(Cl)cc2)[C@H](c2ccc(/C=C/C(=O)Nc3ccccc3N)cc2)C1`: the IC50 in series [1] amounted to 36 µM; in series [3], 1.6 µM; in series [4], 23 µM; in [7], 0.27 µM; in series [9], 20 µM; in series [11], 1.1 µM. The IC50 stood at 13 µM in [12] and 50 µM in [13]. Moreover, the AUC in series [2] was found to be 2540 ng·h/mL. In addition, the Tmax in [5] was 1 h. The compound further came in with a clearance in series [8] of 58 mL/min/kg. This compound had a bioavailability in series [10] of 89%. This compound also returned a Cmax in [14] of 450 ng/mL.
In the case of `CN1C[C@H](C(=O)Nc2ccc(Cl)cc2)[C@@H](c2ccc(/C=C/C(=O)Nc3ccccc3N)cc2)C1` [listing 2 of 2 here], the IC50 in [1] was 13 µM; in [3] it was 3.4 µM; in [4], 29 µM; in series [7], 0.25 µM; in [9], 14 µM; in [11] it was 3.5 µM. In addition, the IC50 in series [12] was 16 µM; in [13], 42 µM.
